Measured values reported in ChEMBL document CHEMBL1140720, “Novel prodrugs of tegafur that display improved anticancer activity and antiangiogenic properties” (J Med Chem, 2008).
One block for each molecule: values may come before it. Active and inactive are the calls of the source. The rule behind the calls is not given here.

Tests used:
[1] = Anticancer activity against human astrocytes cells after 72 hrs by Hoechst test; assay type: ADME, cell-based, Astrocyte; details: for IC50: Homo sapiens, Astrocyte, 72 h; for IC90 at 72 h: human, human astrocytes
Procedure, shortened: (§1)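 Cells seeded at 0.5–1 × 10^4/well for 24 h, then exposed in triplicate to a concentration titration for 72 h. Drug stock 0.5 M in DMSO, final DMSO ≤0.1%. Cells rinsed with PBS, fixed in 70% ethanol, and stained for DNA (Hoechst). IC50/IC90 taken from best-fit curves (linear or exponential) of % survival vs concentration, ≥3 independent experiments.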

[2] = Anticancer activity against mouse Pan02 cells after 72 hrs by Hoechst test; assay type: functional, cell-based; details: Pan02, 72 h; procedure, shortened: as §1
[3] = tested on: HT-29; experiment: Anticancer activity against human HT29 cells after 72 hrs by Hoechst test; assay type: functional, cell-based; details: HT-29, 72 h; procedure, shortened: as §1
[4] = tested on: CT26; experiment: Anticancer activity against mouse CT26 cells after 72 hrs by Hoechst test; assay type: functional, cell-based; details: CT26, 72 h; procedure, shortened: as §1
[5] = tested on: U-251; experiment: Anticancer activity against human U251 cells after 72 hrs by Hoechst test; assay type: functional, cell-based; procedure, shortened: as §1
[6] = tested on: BXPC-3; experiment: Anticancer activity against human BXPC3 cells after 72 hrs in the presence of semicarbazide by Hoechst test; assay type: functional, cell-based; details: BXPC-3, 72 h
Procedure, shortened: (§2)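 Same 72 h Hoechst viability titration, run with or without co-addition of 500 µM semicarbazide as formaldehyde scavenger. IC50 and IC90 derived from dose-response curves.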

[7] = tested on: HUVEC; experiment: Effect on cell viability of HUVEC cells after 48 hrs; assay type: functional, cell-based; details: Homo sapiens
Procedure, shortened: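 HUVEC grown at 37 °C, 5% CO2. Seeded in 96-well plates, then exposed to a concentration titration for 48 h. Viability read by Hoechst DNA fluorescence after ethanol fixation. IC50/IC90 from best-fit curves of ≥3 independent experiments.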

[8] = tested on: CT26; experiment: Anticancer activity against mouse CT26 cells after 72 hrs in the presence of semicarbazide by Hoechst test; assay type: functional, cell-based; details: CT26, 72 h; procedure, shortened: as §2
[9] = Anticancer activity against human MES-SA DXS cells after 72 hrs by Hoechst test; assay type: functional, cell-based; procedure, shortened: as §1
[10] = tested on: LS-1034; experiment: Anticancer activity against human LS1034 cells after 72 hrs in the presence of semicarbazide by Hoechst test; assay type: functional, cell-based; details: LS-1034, 72 h; procedure, shortened: as §2
[11] = Anticancer activity against human MES-SA cells after 72 hrs by Hoechst test; assay type: functional, cell-based; procedure, shortened: as §1
[12] = tested on: BXPC-3; experiment: Anticancer activity against human BXPC3 cells after 72 hrs by Hoechst test; assay type: functional, cell-based; details: BXPC-3, 72 h; procedure, shortened: as §1
[13] = tested on: HT-29; experiment: Anticancer activity against human HT29 cells after 72 hrs in the presence of semicarbazide by Hoechst test; assay type: functional, cell-based; details: HT-29, 72 h; procedure, shortened: as §2
[14] = tested on: LS-1034; experiment: Anticancer activity against human LS1034 cells after 72 hrs by Hoechst test; assay type: functional, cell-based; details: LS-1034, 72 h; procedure, shortened: as §1
[15] = Anticancer activity against human SK-ES cells after 72 hrs by Hoechst test; assay type: functional, cell-based; procedure, shortened: as §1
[16] = tested on: HT-29; experiment: Antitumor activity against human HT29 xenografted CD1 mouse assessed as decrease in CEA level; assay type: functional
Procedure, shortened: (§3)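 Male nude CD1 mice implanted sc in the flank with HT-29 cells. Once tumors were palpable, oral dosing at 50 mg/kg (water vehicle), with vehicle-only controls; 14 controls, 12 per treated group. Tumors measured by caliper twice weekly, volume = (L × W²)/2. At the end, blood drawn for serum CEA.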

[17] = tested on: HT-29; experiment: Antitumor activity against human HT29 xenografted CD1 mouse at 50 mg/kg, po; assay type: functional, organism-based; design: dose 50 mg/kg; procedure, shortened: as §3
[18] = tested on: CT26; experiment: Anticancer activity against mouse CT26 cells after 72 hrs in the presence of succinate by Hoechst test; assay type: functional, cell-based; details: CT26, 72 h
Procedure, shortened: (§4)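 Same 72 h Hoechst viability titration, with or without co-addition of succinic acid at 2.5 mM. IC50 and IC90 derived from dose-response curves.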

[19] = tested on: HUVEC; experiment: Antiangiogenic activity against HUVEC cells assessed as tube formation at 80 uM after 8 hrs; assay type: functional, cell-based; details: Homo sapiens
Procedure, shortened: (§5)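 HUVEC (5 × 10^4 cells/well) seeded on a matrigel layer in supplemented EGM-2 medium. Test agent added at 80 µM, triplicate wells, incubated 3 to 24 h. Tube formation was visualized by light microscopy and photographed at ×40.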

[20] = tested on: BXPC-3; experiment: Anticancer activity against human BXPC3 cells after 72 hrs in the presence of HMTA by Hoechst test; assay type: functional, cell-based; details: BXPC-3, 72 h
Procedure, shortened: (§6)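 Same 72 h Hoechst viability titration, with or without co-addition of hexamethylenetetramine (HMTA) at 250 µM. IC50 and IC90 derived from dose-response curves.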

[21] = tested on: HT-29; experiment: Anticancer activity against human HT29 cells after 72 hrs in the presence of HMTA by Hoechst test; assay type: functional, cell-based; details: HT-29, 72 h; procedure, shortened: as §6
[22] = tested on: LS-1034; experiment: Anticancer activity against human LS1034 cells after 72 hrs in the presence of HMTA by Hoechst test; assay type: functional, cell-based; details: LS-1034, 72 h; procedure, shortened: as §6
[23] = tested on: LS-1034; experiment: Anticancer activity against human LS1034 cells after 72 hrs in the presence of succinate by Hoechst test; assay type: functional, cell-based; details: LS-1034, 72 h; procedure, shortened: as §4
[24] = tested on: CT26; experiment: Anticancer activity against mouse CT26 cells after 72 hrs in the presence of HMTA by Hoechst test; assay type: functional, cell-based; details: CT26, 72 h; procedure, shortened: as §6
[25] = tested on: HUVEC; experiment: Antiangiogenic activity against HUVEC cells assessed as tube formation at 80 uM after 24 hrs; assay type: functional, cell-based; details: Homo sapiens; procedure, shortened: as §5
[26] = tested on: Mus musculus; experiment: Inhibition of HDAC in po dosed mouse 4T1 tumor implanted in BALB/c mouse assessed as histone acetylation level after 4 hrs; assay type: functional
Procedure, shortened: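 Balb/c mice carrying sc 4T1 tumors (5 × 10^4 cells implanted), dosed orally at 100 mg/kg once tumors reached 1.0 cm³. Tumors excised 4 h later and histones extracted; 5 µg protein run on 15% SDS gels. Western blot for acetyl-H4 (Lys-12), normalized to pan-H3; fold change versus untreated.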

[27] = tested on: BXPC-3; experiment: Anticancer activity against human BXPC3 cells after 72 hrs in the presence of succinate by Hoechst test; assay type: functional, cell-based; details: BXPC-3, 72 h; procedure, shortened: as §4
[28] = tested on: HT-29; experiment: Anticancer activity against human HT29 cells after 72 hrs in the presence of succinate by Hoechst test; assay type: functional, cell-based; details: HT-29, 72 h; procedure, shortened: as §4
[29] = tested on: HUVEC; experiment: Antiangiogenic activity against HUVEC cells assessed as tube formation at 80 uM after 3 hrs; assay type: functional, cell-based; details: Homo sapiens; procedure, shortened: as §5

- IC50 [1]: 187 µM
- IC90 at 72 h [1]: 476 µM
- IC50 [2]: 96 µM
- IC90 [2]: 219 µM
- IC50 [3]: 67 µM
- IC50 [4]: 99 µM
- IC90 [4]: 170 µM
- IC50 ([5]; Homo sapiens, U-251, 72 h): 103 µM
- IC90 ([5]; Homo sapiens, U-251, 72 h): 223 µM
- IC50 [6]: 160 µM
- IC90 [6]: 460 µM
- IC50 [8]: 132 µM
- IC90 [8]: 252 µM
- IC50 [9]: 63 µM
- IC50 [10]: 132 µM
- IC90 [10]: 296 µM
- IC50 [11]: 79 µM
- IC50 [12]: 74 µM
- IC50 [13]: 164 µM
- IC90 [13]: 303 µM
- IC50 [14]: 84 µM
- IC50 [15]: 45 µM
- IC90 [15]: 80 µM
SMILES: O=c1c(F)cn(C2CCCO2)c(=O)n1CO (centres undefined)
- IC50 [7]: 70 µM
- IC90 [7]: 120 µM

- IC50 [1]: 4290 µM
- IC90 at 72 h [1]: 7680 µM
- IC50 [2]: 179 µM
- IC90 [2]: 637 µM
- IC50 [18]: 90 µM
- IC90 [18]: 311 µM
- IC50 ([5]; Homo sapiens, U-251, 72 h): 384 µM
- IC90 ([5]; Homo sapiens, U-251, 72 h): 1280 µM
- IC50 [20]: 145 µM
- IC90 [20]: 654 µM
- IC50 [21]: 158 µM
- IC90 [21]: 612 µM
- IC50 [22]: 193 µM
- IC90 [22]: 852 µM
- IC50 [23]: 172 µM
- IC90 [23]: 617 µM
- IC50 [24]: 107 µM
- IC90 [24]: 464 µM
- IC50 [27]: 154 µM
- IC90 [27]: 719 µM
- IC50 [28]: 158 µM
- IC90 [28]: 644 µM
- IC50 [15]: 174 µM
- IC90 [15]: 531 µM
SMILES: O=c1[nH]c(=O)n(C2CCCO2)cc1F (centres undefined) [TEGAFUR]
- Activity [16]: Active
- Activity [17]: Active
- IC50 [7]: 1000 µM
- IC90 [7]: 3400 µM
- Activity [19]: inactive
- Activity [25]: inactive
- Activity [26]: 2
- Activity [29]: inactive

SMILES: CCOP(=O)(OCC)OCn1c(=O)c(F)cn(C2CCCO2)c1=O (centres undefined)
- IC50 [1]: 832 µM
- IC90 at 72 h [1]: 2790 µM
- IC50 [3]: 19 µM
- IC90 [3]: 80 µM
- IC50 ([5]; Homo sapiens, U-251, 72 h): 73 µM
- IC90 ([5]; Homo sapiens, U-251, 72 h): 287 µM

- IC50 [1]: 200 µM
- IC90 at 72 h [1]: 323 µM
- IC50 [2]: 46 µM
- IC90 [2]: 149 µM
- IC50 [3]: 35 µM
- IC90 [3]: 84 µM
- IC50 [4]: 27 µM
- IC90 [4]: 76 µM
- IC50 ([5]; Homo sapiens, U-251, 72 h): 55 µM
- IC50 ([5]; u-251): 107 µM
- IC50 [6]: 88 µM
- IC90 [6]: 280 µM
- IC50 [8]: 52 µM
- IC90 [8]: 105 µM
- IC50 [9]: 54 µM
- IC50 [10]: 34 µM
- IC90 [10]: 94 µM
- IC50 [11]: 71 µM
- IC50 [12]: 81 µM
- IC50 [13]: 51 µM
- IC90 [13]: 138 µM
- IC50 [14]: 42 µM
- IC90 [14]: 79 µM
- IC50 [15]: 47 µM
- IC90 [15]: 81 µM
SMILES: CCCC(=O)OCn1c(=O)c(F)cn(C2CCCO2)c1=O (centres undefined)
- Activity [16]: Active
- Activity [17]: Active
- IC50 [7]: 100 µM
- IC90 [7]: 170 µM
- Activity [25]: Active
- Activity [26]: 2
